Measured values as given in ChEMBL document CHEMBL1165950, “Design and synthesis of new potent anticancer pyrazoles with high FLT3 kinase inhibitory selectivity” (Bioorg Med Chem, 2010).

Assays:
Type in all cases: functional
SNB-75 [1] = experiment: Growth inhibition of human SNB75 cells after 48 hrs by sulforhodamine B assay; conditions: SNB-75, 48 h; for CC50: read-out: LC50 (the source's name)
How it was run: (§1)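 NCI 60-cell screen, five-dose mode. Cells grown in RPMI 1640 with 5% FBS and 2 mM L-glutamine and plated at 5000-40,000 cells/well according to doubling time. After 24 h preincubation, a Tz plate was TCA-fixed. Five concentrations (10-fold or 1/2 log dilutions) were applied for 48 h at 37 °C. SRB staining read at 515 nm. IC50 taken from [(Ti-Tz)/(C-Tz)]×100 = 50.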

A498 = experiment: Growth inhibition of human A498 cells after 48 hrs by sulforhodamine B assay; conditions: A498, 48 h
How it was run: (§2)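 NCI five-dose SRB assay in RPMI 1640 with 5% FBS and 2 mM L-glutamine. Cells were preincubated 24 h, then exposed 48 h at 37 °C to five concentrations (10-fold or half-log serial dilutions from DMSO stocks). TCA fixation, SRB staining, and absorbance at 515 nm followed. IC50 was taken where [(Ti−Tz)/(C−Tz)]×100 = 50, with Tz as time-zero cell density.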

HL-60(TB) = experiment: Cytotoxicity against human HL-60(TB) cells assessed as cell growth at 1 uM after 48 hrs by sulforhodamine B assay; conditions: HL-60, 48 h, read-out: Activity
How it was run: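 NCI 60-cell panel. Cells are grown in RPMI 1640 with 5% FBS and 2 mM L-glutamine, seeded at 5000–40,000 cells/well according to doubling time, and preincubated 24 h. Time-zero plates are TCA-fixed. Compound from DMSO stock is given at five 10-fold or 1/2-log concentrations for 48 h at 37 °C, 5% CO2. Suspension cells are fixed with 80% TCA (final 16%) and SRB-stained, with absorbance at 515 nm. Percent growth is derived from Tz, control and test readings.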

CAKI-1 [2] = experiment: Cytotoxicity against human Caki1 cells assessed as cell growth at 10 uM; conditions: read-out: Activity
How it was run: (§3)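 Single-dose NCI-60 screen at 10 µM. Cells were grown in RPMI 1640 with 5% FBS and 2 mM L-glutamine, then treated for 48 h at 37 °C. Protein was measured by SRB staining with absorbance at 515 nm. Percentage growth was recorded, and inhibition percentage was calculated as 100 minus growth percentage.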

Malme-3M [3] = experiment: Cytotoxicity against human MALME-3M cells assessed as cell growth at 0.001 uM after 48 hrs by sulforhodamine B assay; conditions: read-out: Activity
HCC 2998 = experiment: Cytotoxicity against human HCC2998 cells assessed as cell growth at 0.01 uM after 48 hrs by sulforhodamine B assay; conditions: HCC 2998, 48 h, read-out: Activity
SNB-75 [4] = experiment: Cytotoxicity against human SNB75 cells assessed as cell growth at 100 nM after 48 hrs by sulforhodamine B assay; conditions: SNB-75, 48 h, read-out: Activity
OVCAR-5 [5] = experiment: Cytotoxicity against human OVCAR5 cells assessed as cell growth at 0.001 uM after 48 hrs by sulforhodamine B assay; conditions: OVCAR-5, 48 h, read-out: Activity
HCT-15 [6] = experiment: Growth inhibition of human HCT15 cells after 48 hrs by sulforhodamine B assay; conditions: HCT-15, 48 h; for CC50: read-out: LC50 (the source's name); how it was run: as §1
HCT-15 [7] = experiment: Cytotoxicity against human HCT15 cells assessed as cell growth at 1 uM after 48 hrs by sulforhodamine B assay; conditions: HCT-15, 48 h, read-out: Activity
COLO 205 [8] = experiment: Cytotoxicity against human COLO205 cells assessed as cell growth at 10 uM after 48 hrs by sulforhodamine B assay; conditions: COLO 205, 48 h, read-out: Activity
K562 = experiment: Cytotoxicity against human K562 cells assessed as cell growth at 0.001 uM after 48 hrs by sulforhodamine B assay; conditions: K562, 48 h, read-out: Activity
MDA-MB-435 = experiment: Cytotoxicity against human MDA-MB-435 cells assessed as cell growth at 10 uM; conditions: read-out: Activity
How it was run: (§4)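 NCI-60 screen: cells grown in RPMI 1640 with 5% FBS and 2 mM L-glutamine, plated at 5000–40,000 cells/well according to doubling time, and preincubated 24 h at 37 °C, 5% CO2. The single 10 µM dose (DMSO stock) was added, then incubated 48 h. Cells were TCA-fixed and stained with 0.4% SRB, read at 515 nm, and growth % calculated against time-zero and control plates.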

OVCAR-5 [9] = experiment: Cytotoxicity against human OVCAR5 cells assessed as cell growth at 10 uM; conditions: read-out: Activity; how it was run: as §4
U-251 = experiment: Cytotoxicity against human U251 cells assessed as cell growth at 1 uM after 48 hrs by sulforhodamine B assay; conditions: U-251, 48 h, read-out: Activity
[10] = Cytotoxicity against human […] cells assessed as cell growth at 0.001 uM after 48 hrs by sulforhodamine B assay; conditions: read-out: Activity
COLO 205 [11] = experiment: Cytotoxicity against human COLO205 cells assessed as cell growth at 0.001 uM after 48 hrs by sulforhodamine B assay; conditions: COLO 205, 48 h, read-out: Activity
How it was run: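 NCI-60 five-dose screen. Cells were grown in RPMI 1640 with 5% FBS and 2 mM L-glutamine, plated at 5000–40,000 cells/well and preincubated for 24 h. Time-zero plates were TCA-fixed. DMSO-solubilized drug was added at five concentrations (10-fold or ½-log serial dilutions) for 48 h at 37 °C, 5% CO2. Cells were TCA-fixed, stained with 0.4% SRB and read at 515 nm. Percent growth used time-zero, control and test absorbances.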

M14 = experiment: Growth inhibition of human M14 cells after 48 hrs by sulforhodamine B assay; conditions: M14, 48 h; how it was run: as §1
LOX IMVI = experiment: Cytotoxicity against human LOXIMVI cells assessed as cell growth at 10 uM; conditions: read-out: Activity; how it was run: as §4
MDA-MB-231 = experiment: Growth inhibition of human MDA-MB-231 cells after 48 hrs by sulforhodamine B assay; conditions: MDA-MB-231, 48 h; how it was run: as §1
EKVX = experiment: Growth inhibition of human EKVX cells after 48 hrs by sulforhodamine B assay; conditions: for CC50: read-out: LC50 (the source's name); how it was run: as §2
OVCAR-5 [12] = experiment: Cytotoxicity against human OVCAR5 cells assessed as cell growth at 1 uM after 48 hrs by sulforhodamine B assay; conditions: OVCAR-5, 48 h, read-out: Activity
COLO 205 [13] = experiment: Cytotoxicity against human COLO205 cells assessed as cell growth at 10 uM; conditions: read-out: Activity; how it was run: as §3
CAKI-1 [14] = experiment: Cytotoxicity against human Caki1 cells assessed as cell growth at 0.01 uM after 48 hrs by sulforhodamine B assay; conditions: CAKI-1, 48 h, read-out: Activity
SK-MEL-28 = experiment: Cytotoxicity against human SK-MEL-28 cells assessed as cell growth at 0.01 uM after 48 hrs by sulforhodamine B assay; conditions: SK-MEL-28, 48 h, read-out: Activity
Malme-3M [15] = experiment: Cytotoxicity against human MALME-3M cells assessed as cell growth at 1 uM after 48 hrs by sulforhodamine B assay; conditions: read-out: Activity

| SMILES | GI50 (SNB-75 [1]) [µM] | TGI (SNB-75 [1]) [µM] | CC50 (SNB-75 [1]) [µM] | GI50 (A498) [µM] | LC50 (A498) [µM] | TGI (A498) [µM] | growth at 1 µM (HL-60(TB)) [%] | growth at 10 µM (CAKI-1 [2]) [%] | growth at 0.001 µM (Malme-3M [3]) [%] | growth at 0.01 µM (HCC 2998) [%] | growth at 0.1 µM (SNB-75 [4]) [%] | growth at 0.001 µM (OVCAR-5 [5]) [%] | GI50 (HCT-15 [6]) [µM] | TGI (HCT-15 [6]) [µM] | CC50 (HCT-15 [6]) [µM] | growth at 1 µM (HCT-15 [7]) [%] | growth at 10 µM (COLO 205 [8]) [%] | growth at 0.001 µM (K562) [%] | growth at 10 µM (MDA-MB-435) [%] | growth at 10 µM (OVCAR-5 [9]) [%] | further results |
| --- | --- | --- | --- | --- | --- | --- | --- | --- | --- | --- | --- | --- | --- | --- | --- | --- | --- | --- | --- | --- | --- |
| COc1cc(C)cc(-c2c(-c3ccnc(-c4ccc(N(C)C)cc4)c3)cnn2CC#N)c1 | 0.0694 | > 100 | > 100 | 0.132 | > 100 | > 100 | -27 | 15.9 | 97 | 30 | 6 | 90 | 0.0766 | > 100 | > 100 | 9 | 4 | 104 | -14.7 | 77.7 | growth at 1 µM (U-251): 6%; growth at 0.001 µM [10]: 100%; growth at 0.001 µM (COLO 205 [11]): 98%; GI50 (M14): 0.0541 µM; TGI (M14): 0.483 µM; CC50 (M14; read-out: LC50 (the source's name)): > 100 µM; growth at 10 µM (LOX IMVI): 4.55%; GI50 (MDA-MB-231): 0.256 µM; LC50 (MDA-MB-231): > 100 µM; GI50 (EKVX): 0.29 µM; TGI (EKVX): > 100 µM; CC50 (EKVX): > 100 µM; growth at 1 µM (OVCAR-5 [12]): 81%; growth at 10 µM (COLO 205 [13]): -71.1%; growth at 0.01 µM (CAKI-1 [14]): -6%; growth at 0.01 µM (SK-MEL-28): 20%; growth at 1 µM (Malme-3M [15]): 40% |
| COc1cc(C)cc(-c2nn(CC#N)cc2-c2ccc(-c3cccc(C(C)=O)c3)nc2)c1 | 1.96 | 6.24 | > 100 | 1.08 | 72.5 | 5.14 | 2 | 17.8 | 97 | 87 | 79 | 74 | 2.14 | > 100 | > 100 | 12 | -62 | 82 | -27.8 | 91.3 | growth at 1 µM (U-251): 6%; growth at 0.001 µM [10]: 100%; growth at 0.001 µM (COLO 205 [11]): 103%; GI50 (M14): 1.17 µM; TGI (M14): 3.3 µM; growth at 10 µM (LOX IMVI): 25.4%; GI50 (MDA-MB-231): 3.04 µM; LC50 (MDA-MB-231): > 100 µM; TGI (MDA-MB-231): > 100 µM; GI50 (EKVX): 3.98 µM; TGI (EKVX): 50.7 µM; CC50 (EKVX): > 100 µM; growth at 1 µM (OVCAR-5 [12]): 21%; growth at 10 µM (COLO 205 [13]): -44.6%; growth at 0.01 µM (CAKI-1 [14]): 96%; growth at 0.01 µM (SK-MEL-28): 93%; growth at 1 µM (Malme-3M [15]): 38% |
